From ChEMBL document CHEMBL3351398, “Discovery of a Potent and Selective DGAT1 Inhibitor with a Piperidinyl-oxy-cyclohexanecarboxylic Acid Moiety” (ACS Med Chem Lett, 2014)
Converted amounts (≈) assume the structure as drawn.

How the values were obtained:
[1] = Drug level in adipose fat of C57BL/6 mouse at 10 mg/kg, po after 24 hrs; format: ADME, organism-based, Adipose tissue; design: dose 10 mg/kg, route oral; conditions: read-out: Drug uptake
Outline: (§1)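 Tissue distribution in C57BL/6 mice. A single oral dose of 10 mg/kg was given as a solution in EtOH/PEG400/water (10:50:40). Parent and its cis isomer were both measured, in μM, in plasma, liver, small intestine, adipose fat and skin at 3 h and 24 h.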

[2] = tested on: Mus musculus; experiment: Inhibition of plasma triglyceride accumulation in mouse at 10 mg/kg, po dosed 2 hrs before lipid challenge and measured at 18 hrs by lipid tolerance test; format: functional
Outline: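 Mouse lipid tolerance test measuring plasma triglyceride excursion. Dosing was 10 mpk oral, with triglyceride reduction read at 18 h.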

[3] = Oral bioavailability in Beagle dog at 4 mg/kg; format: ADME, organism-based, Canis lupus familiaris; conditions: in vivo
Outline: (§2)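 Single-dose pharmacokinetics. Beagle dogs were dosed at 1 mg/kg iv as a solution in 30% captisol (pH 8) and at 4 mg/kg po in 0.5 methylcellulose.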

[4] = AUC in Beagle dog at 4 mg/kg, po; format: ADME, organism-based, Canis lupus familiaris; design: dose 4 mg/kg, route oral; conditions: plasma; outline: as §2
[5] = Drug level in small intestine of C57BL/6 mouse at 10 mg/kg, po after 3 hrs; format: ADME, organism-based; design: dose 10 mg/kg, route oral; conditions: read-out: Drug uptake; outline: as §1
[6] = tested on: Salmonella typhimurium; experiment: Induction of mutagenicity in Salmonella typhimurium TA1535 assessed as increase in number of revertants in absence of metabolic activation; format: toxicity, organism-based; conditions: salmonella enterica subsp. enterica serovar typhimurium
Outline: (§3)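 Microbial reverse-mutation (Ames) test in strains TA1535, TA98 and TA100, with and without metabolic activation. The concentration range was 30 to 5000 μg/plate. A positive call required a 2-fold or greater increase in revertants relative to the solvent control.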

[7] = tested on: Zone of skin; experiment: Drug level in skin of C57BL/6 mouse assessed as cis-4-((1-(5-(5-(trifluoromethyl)-1H-benzo[d]imidazol-2-yl)pyridin-2-yl)piperidin-4-yl)oxy)cyclohexanecarboxylic acid level at 10 mg/kg, po after 3 hrs; format: ADME, organism-based; design: dose 10 mg/kg, route oral; conditions: in vivo, read-out: Drug uptake; outline: as §1
[8] = Clearance in Sprague-Dawley rat at 1 mg/kg, iv or 2 mg/kg, po; format: ADME, organism-based; conditions: in vivo
[9] = tested on: Rattus norvegicus; experiment: Inhibition of plasma triglyceride accumulation in Sprague-Dawley rat at 1 mg/kg, po dosed 2 hrs before lipid challenge and measured at 18 hrs by lipid tolerance test; format: functional
Outline: (§4)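 Rat lipid tolerance test at oral doses of 1 and 3 mpk. Reduction of lipid excursion was normalized to a reference DGAT1 inhibitor given at 10 mpk, set as 100%. Plasma drug levels were the parent and its cis isomer combined, measured 4 h after oral dosing.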

[10] = biological target: T1, Diacylglycerol O-acyltransferase 1 (Homo sapiens, UniProt O75907); experiment: Inhibition of human DGAT1
T1 sequence (O75907 whole entry): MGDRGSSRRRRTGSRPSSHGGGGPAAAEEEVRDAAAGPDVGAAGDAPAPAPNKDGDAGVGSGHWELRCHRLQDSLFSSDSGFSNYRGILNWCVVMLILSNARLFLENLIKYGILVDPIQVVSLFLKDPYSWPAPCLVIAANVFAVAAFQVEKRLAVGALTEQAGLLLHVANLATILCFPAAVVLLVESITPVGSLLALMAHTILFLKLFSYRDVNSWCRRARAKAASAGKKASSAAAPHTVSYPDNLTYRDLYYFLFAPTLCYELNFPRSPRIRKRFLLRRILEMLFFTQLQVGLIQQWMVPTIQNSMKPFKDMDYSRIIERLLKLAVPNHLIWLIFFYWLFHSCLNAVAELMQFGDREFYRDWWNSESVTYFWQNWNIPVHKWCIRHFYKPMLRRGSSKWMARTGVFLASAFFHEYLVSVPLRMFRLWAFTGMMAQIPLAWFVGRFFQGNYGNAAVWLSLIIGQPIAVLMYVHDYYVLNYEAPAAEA

[11] = tested on: Canis familiaris; experiment: AUC in Beagle dog assessed as cis-4-((1-(5-(5-(trifluoromethyl)-1H-benzo[d]imidazol-2-yl)pyridin-2-yl)piperidin-4-yl)oxy)cyclohexanecarboxylic acid at 4 mg/kg, po; format: ADME, organism-based, Canis lupus familiaris, Plasma; design: dose 4 mg/kg, route oral; conditions: in vivo; outline: as §2
[12] = tested on: Liver; experiment: Drug level in liver of C57BL/6 mouse assessed as cis-4-((1-(5-(5-(trifluoromethyl)-1H-benzo[d]imidazol-2-yl)pyridin-2-yl)piperidin-4-yl)oxy)cyclohexanecarboxylic acid level at 10 mg/kg, po after 24 hrs; format: ADME, organism-based; design: dose 10 mg/kg, route oral; conditions: in vivo, read-out: Drug uptake; outline: as §1
[13] = tested on: Salmonella typhimurium; experiment: Induction of mutagenicity in Salmonella typhimurium TA1535 assessed as increase in number of revertants in presence of metabolic activation; format: toxicity, organism-based; conditions: salmonella enterica subsp. enterica serovar typhimurium; outline: as §3
[14] = Drug level in adipose fat of C57BL/6 mouse assessed as cis-4-((1-(5-(5-(trifluoromethyl)-1H-benzo[d]imidazol-2-yl)pyridin-2-yl)piperidin-4-yl)oxy)cyclohexanecarboxylic acid level at 10 mg/kg, po after 24 hrs; format: ADME, organism-based, Adipose tissue; design: dose 10 mg/kg, route oral; conditions: in vivo, read-out: Drug uptake; outline: as §1
[15] = tested on: Rattus norvegicus; experiment: AUC in Sprague-Dawley rat assessed as cis-4-((1-(5-(5-(trifluoromethyl)-1H-benzo[d]imidazol-2-yl)pyridin-2-yl)piperidin-4-yl)oxy)cyclohexanecarboxylic acid rat at 2 mg/kg, po; format: ADME, organism-based, Plasma; design: dose 2 mg/kg, route oral; conditions: in vivo
[16] = tested on: Salmonella typhimurium; experiment: Induction of mutagenicity in Salmonella typhimurium TA100 assessed as increase in number of revertants in presence of metabolic activation; format: toxicity, organism-based; conditions: salmonella enterica subsp. enterica serovar typhimurium; outline: as §3
[17] = Unbound fraction in mouse plasma; format: ADME, cell-free
[18] = tested on: Intestine; experiment: Drug level in small intestine of C57BL/6 mouse assessed as cis-4-((1-(5-(5-(trifluoromethyl)-1H-benzo[d]imidazol-2-yl)pyridin-2-yl)piperidin-4-yl)oxy)cyclohexanecarboxylic acid level at 10 mg/kg, po after 3 hrs; format: ADME, organism-based; design: dose 10 mg/kg, route oral; conditions: in vivo, read-out: Drug uptake; outline: as §1
[19] = biological target: Voltage-gated inwardly rectifying potassium channel KCNH2 (Homo sapiens, UniProt Q12809); experiment: Displacement of radiolabeled MK499 from human ERG
Outline: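 hERG off-target activity was measured in a competitive binding assay against radiolabeled MK-499. The value is reported as Ki.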

[20] = Clearance in Beagle dog at 1 mg/kg, iv or 4 mg/kg, po; format: ADME, organism-based, Canis lupus familiaris; conditions: in vivo; outline: as §2
[21] = Solubility in PBS buffer at pH 2; format: physicochemical
Outline: (§5)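 High-throughput solubility test in PBS buffer at pH 2 and at pH 7. Free form and salt forms (TFA, formate, ammonium) were tested separately.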

[22] = Solubility in PBS buffer at pH 7; format: physicochemical; outline: as §5
[23] = tested on: Salmonella typhimurium; experiment: Induction of mutagenicity in Salmonella typhimurium TA98 assessed as increase in number of revertants in absence of metabolic activation; format: toxicity, organism-based; conditions: salmonella enterica subsp. enterica serovar typhimurium; outline: as §3
[24] = tested on: Plasma; experiment: Drug level in plasma of C57BL/6 mouse assessed as cis-4-((1-(5-(5-(trifluoromethyl)-1H-benzo[d]imidazol-2-yl)pyridin-2-yl)piperidin-4-yl)oxy)cyclohexanecarboxylic acid level at 10 mg/kg, po after 3 hrs; format: ADME, organism-based; design: dose 10 mg/kg, route oral; conditions: in vivo; outline: as §1
[25] = Drug level in skin of C57BL/6 mouse at 10 mg/kg, po after 24 hrs; format: ADME, organism-based, Zone of skin; design: dose 10 mg/kg, route oral; conditions: read-out: Drug uptake; outline: as §1
[26] = tested on: Salmonella typhimurium; experiment: Induction of mutagenicity in Salmonella typhimurium TA98 assessed as increase in number of revertants in presence of metabolic activation; format: toxicity, organism-based; conditions: salmonella enterica subsp. enterica serovar typhimurium; outline: as §3
[27] = Volume of distribution at steady state in Beagle dog at 1 mg/kg, iv or 4 mg/kg, po; format: ADME, organism-based, Canis lupus familiaris; conditions: in vivo, read-out: Vdss
Outline: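 Beagle dogs were dosed 1 mg/kg iv as a solution in 30% captisol (pH 8) and 4 mg/kg po in methylcellulose. Pharmacokinetic parameters were derived from these dosings.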

[28] = Plasma concentration in Sprague-Dawley rat at 1 mg/kg, po dosed 2 hrs before lipid challenge and measured at 4 hrs by lipid tolerance test; format: ADME, organism-based; design: dose 1 mg/kg, route oral; outline: as §4

Voltage-gated inwardly rectifying potassium channel KCNH2, sequence (Q12809 whole entry): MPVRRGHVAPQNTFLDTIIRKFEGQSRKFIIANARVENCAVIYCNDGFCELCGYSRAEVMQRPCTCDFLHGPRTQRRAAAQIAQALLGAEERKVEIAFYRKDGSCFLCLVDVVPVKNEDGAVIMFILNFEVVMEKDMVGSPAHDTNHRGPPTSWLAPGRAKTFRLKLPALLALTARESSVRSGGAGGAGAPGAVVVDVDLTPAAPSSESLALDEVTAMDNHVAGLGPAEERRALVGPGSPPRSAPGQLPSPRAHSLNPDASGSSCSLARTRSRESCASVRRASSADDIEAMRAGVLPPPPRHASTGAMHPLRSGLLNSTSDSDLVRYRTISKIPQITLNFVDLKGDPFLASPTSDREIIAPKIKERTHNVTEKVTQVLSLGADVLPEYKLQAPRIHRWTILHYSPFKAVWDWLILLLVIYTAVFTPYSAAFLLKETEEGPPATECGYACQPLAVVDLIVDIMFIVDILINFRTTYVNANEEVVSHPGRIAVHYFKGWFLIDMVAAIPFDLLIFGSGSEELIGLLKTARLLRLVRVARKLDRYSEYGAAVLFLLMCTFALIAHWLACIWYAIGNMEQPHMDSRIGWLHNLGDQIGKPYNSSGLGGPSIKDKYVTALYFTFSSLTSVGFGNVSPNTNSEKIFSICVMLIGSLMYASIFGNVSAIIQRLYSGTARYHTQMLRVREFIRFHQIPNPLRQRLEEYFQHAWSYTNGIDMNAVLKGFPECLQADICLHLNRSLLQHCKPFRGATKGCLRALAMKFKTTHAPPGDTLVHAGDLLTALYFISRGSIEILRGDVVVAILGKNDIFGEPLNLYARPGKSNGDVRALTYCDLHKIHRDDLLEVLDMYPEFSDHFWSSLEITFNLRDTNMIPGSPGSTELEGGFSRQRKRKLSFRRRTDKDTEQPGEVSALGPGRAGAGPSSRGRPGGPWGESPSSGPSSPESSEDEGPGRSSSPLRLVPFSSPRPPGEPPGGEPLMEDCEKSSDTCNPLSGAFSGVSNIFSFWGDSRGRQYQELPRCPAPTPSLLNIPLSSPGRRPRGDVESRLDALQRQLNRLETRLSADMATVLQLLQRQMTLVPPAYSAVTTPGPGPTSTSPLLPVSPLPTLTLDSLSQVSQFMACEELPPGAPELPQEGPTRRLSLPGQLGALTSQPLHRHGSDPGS

Question: With O=C(O)[C@H]1CC[C@H](OC2CCN(c3ccc(-c4nc5cc(C(F)(F)F)ccc5[nH]4)cn3)CC2)CC1 as the molecule, how does the concentration at 24 h [1] read?
Answer: < 10 nM

Question: What about the inhibition in vivo at 10 mg/kg [2] of the same molecule?
Answer: 89%

Question: What about the bioavailability [3] of the same molecule?
Answer: 126%

Question: What about the AUC [4] of the same molecule?
Answer: 1.94 µM·h

Question: And the concentration at 3 h [5]?
Answer: 36600 nM

Question: What about the Activity [6] of the same molecule?
Answer: Non-toxic

Question: What about the concentration [7] of the same molecule?
Answer: 46 nM

Question: What about the clearance [8] of the same molecule?
Answer: 5.82 mL/min/kg

Question: What about the inhibition in vivo at 1 mg/kg [9] of the same molecule?
Answer: 80%

Question: What about the IC50 [10] of the same molecule?
Answer: 0.0039 µM

Question: What about the AUC [11] of the same molecule?
Answer: 0.11 µM·h

Question: And the concentration [12]?
Answer: 672 nM

Question: And the Activity [13]?
Answer: Non-toxic

Question: What about the concentration [14] of the same molecule?
Answer: < 10 nM

Question: What about the AUC [15] of the same molecule?
Answer: 0.97 µM·h

Question: And the Activity [16]?
Answer: Non-toxic

Question: And the fraction unbound [17]?
Answer: 0.078

Question: What about the concentration [18] of the same molecule?
Answer: 5030 nM

Question: What about the Ki [19] of the same molecule?
Answer: 10 µM

Question: And the clearance [20]?
Answer: 88.9 mL/min/kg

Question: What about the solubility [21] of the same molecule?
Answer: 167 µM (≈ 81.6 µg/mL)

Question: What about the solubility [22] of the same molecule?
Answer: 153 µM (≈ 74.7 µg/mL)

Question: And the Activity [23]?
Answer: Non-toxic

Question: And the concentration [24]?
Answer: 54 nM

Question: What about the concentration at 24 h [25] of the same molecule?
Answer: 167 nM

Question: And the Activity [26]?
Answer: Non-toxic

Question: What about the Vd [27] of the same molecule?
Answer: 4.54 L/kg

Question: What about the concentration at 4 h [28] of the same molecule?
Answer: 20 nM
